{
  "source": "ChEMBL document CHEMBL1138064",
  "about": "“Discovery of N-[(3R)-1-azabicyclo[2.2.2]oct-3-yl]furo[2,3-c]pyridine-5-carboxamide, an agonist of the alpha7 nicotinic acetylcholine receptor, for the potential treatment of cognitive deficits in schizophrenia: synthesis and structure--activity relationship” (J Med Chem, 2006)",
  "key": {"Homo sapiens [1]": {"species_on_record": "Homo sapiens", "experiment": "Inhibition of PCP receptor at 1 uM"}, "[2]": {"biological_target": "Substance-K receptor (Homo sapiens) (UniProt P21452)", "sequence (P21452 whole entry)": "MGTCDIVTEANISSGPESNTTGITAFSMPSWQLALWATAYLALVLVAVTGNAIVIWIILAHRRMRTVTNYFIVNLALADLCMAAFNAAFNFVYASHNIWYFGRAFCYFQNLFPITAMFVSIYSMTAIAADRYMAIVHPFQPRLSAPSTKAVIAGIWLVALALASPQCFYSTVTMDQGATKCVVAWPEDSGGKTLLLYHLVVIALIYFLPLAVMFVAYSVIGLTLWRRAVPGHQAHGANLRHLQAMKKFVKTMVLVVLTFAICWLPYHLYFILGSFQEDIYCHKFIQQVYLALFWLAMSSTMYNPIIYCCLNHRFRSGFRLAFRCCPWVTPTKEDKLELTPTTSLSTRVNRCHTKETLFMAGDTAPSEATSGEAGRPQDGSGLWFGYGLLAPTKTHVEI", "experiment": "Inhibition of NK2 receptor at 1 uM"}, "[3]": {"biological_target": "Neuromedin-K receptor (Homo sapiens) (UniProt P29371)", "sequence (P29371 whole entry)": "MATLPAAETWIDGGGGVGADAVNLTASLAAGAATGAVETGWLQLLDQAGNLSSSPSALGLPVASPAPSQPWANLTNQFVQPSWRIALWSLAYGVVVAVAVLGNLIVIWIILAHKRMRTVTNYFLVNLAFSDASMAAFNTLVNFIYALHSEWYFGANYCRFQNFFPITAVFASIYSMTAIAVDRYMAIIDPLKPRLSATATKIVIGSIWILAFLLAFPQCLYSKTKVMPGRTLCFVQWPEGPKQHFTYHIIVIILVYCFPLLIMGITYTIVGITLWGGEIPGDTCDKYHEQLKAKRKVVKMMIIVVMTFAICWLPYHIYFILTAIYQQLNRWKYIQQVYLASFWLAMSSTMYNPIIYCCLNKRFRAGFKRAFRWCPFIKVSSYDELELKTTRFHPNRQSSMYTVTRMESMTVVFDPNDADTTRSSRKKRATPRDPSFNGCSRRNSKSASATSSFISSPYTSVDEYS", "experiment": "Inhibition of NK3 receptor at 1 uM"}, "[4]": {"biological_target": "5-hydroxytryptamine receptor 5A (Homo sapiens) (UniProt P47898)", "experiment": "Inhibition of 5HT5A receptor at 1 uM"}, "[5]": {"biological_target": "Adrenergic receptor alpha-1 (Homo sapiens) (UniProt P35348+P25100+P35368)", "experiment": "Inhibition of adrenergic alpha1 receptor at 1 uM", "type": "protein assay"}, "[6]": {"biological_target": "Cannabinoid receptor 1 (Homo sapiens) (UniProt P21554)", "sequence (P21554 whole entry)": "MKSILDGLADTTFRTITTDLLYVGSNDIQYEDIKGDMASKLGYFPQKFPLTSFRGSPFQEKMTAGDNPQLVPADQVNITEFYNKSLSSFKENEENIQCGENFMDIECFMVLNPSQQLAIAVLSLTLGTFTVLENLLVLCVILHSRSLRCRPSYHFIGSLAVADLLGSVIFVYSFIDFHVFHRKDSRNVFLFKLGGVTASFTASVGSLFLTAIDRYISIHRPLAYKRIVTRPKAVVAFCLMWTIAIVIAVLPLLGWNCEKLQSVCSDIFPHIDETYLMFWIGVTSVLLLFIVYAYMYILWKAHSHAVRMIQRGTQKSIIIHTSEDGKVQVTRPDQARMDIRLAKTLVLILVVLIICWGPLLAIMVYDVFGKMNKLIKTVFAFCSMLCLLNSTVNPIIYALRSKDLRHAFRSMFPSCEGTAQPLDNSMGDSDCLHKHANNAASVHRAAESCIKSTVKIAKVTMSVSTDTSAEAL", "experiment": "Inhibition of CB1 receptor at 1 uM"}, "[7]": {"experiment": "Half life in Sprague-Dawley rat liver microsome", "type": "ADME", "details": "liver microsomes"}, "[8]": {"biological_target": "Neuronal acetylcholine receptor subunit alpha-7 (Rattus norvegicus, UniProt Q05941)", "experiment": "Displacement of [3H]MLA from alpha-7 nAChR in Sprague-Dawley rat brain homogenates", "type": "tissue-based", "method_in_brief": "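Rat brain homogenate binding assay with [3H]MLA as radioligand. Values are the average of two or more experiments.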"}, "[9]": {"biological_target": "Neuronal acetylcholine receptor subunit alpha-7 (Rattus norvegicus) (UniProt Q05941)", "experiment": "Activity at alpha7 nAChR in Sprague-Dawley rat hippocampal neurons assessed as induction of MLA-inhibited desensitizing inward current at 0.3 uM relative to (-)-nicotine", "type": "functional, tissue-based", "design": "scale not given: the % may be the effect or the level left", "details": "Hippocampus", "method_in_brief": "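Rat hippocampal neurons were recorded by whole-cell patch clamp with rapid agonist application. Desensitizing inward currents were measured, and α7 mediation was tested with MLA (10 nM), n = 3.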"}, "[10]": {"biological_target": "5-hydroxytryptamine receptor 2C (Homo sapiens) (UniProt P28335)", "experiment": "Inhibition of 5HT2C receptor at 1 uM"}, "[11]": {"biological_target": "Prostaglandin G/H synthase 1 (Homo sapiens) (UniProt P23219)", "sequence (P23219 whole entry)": "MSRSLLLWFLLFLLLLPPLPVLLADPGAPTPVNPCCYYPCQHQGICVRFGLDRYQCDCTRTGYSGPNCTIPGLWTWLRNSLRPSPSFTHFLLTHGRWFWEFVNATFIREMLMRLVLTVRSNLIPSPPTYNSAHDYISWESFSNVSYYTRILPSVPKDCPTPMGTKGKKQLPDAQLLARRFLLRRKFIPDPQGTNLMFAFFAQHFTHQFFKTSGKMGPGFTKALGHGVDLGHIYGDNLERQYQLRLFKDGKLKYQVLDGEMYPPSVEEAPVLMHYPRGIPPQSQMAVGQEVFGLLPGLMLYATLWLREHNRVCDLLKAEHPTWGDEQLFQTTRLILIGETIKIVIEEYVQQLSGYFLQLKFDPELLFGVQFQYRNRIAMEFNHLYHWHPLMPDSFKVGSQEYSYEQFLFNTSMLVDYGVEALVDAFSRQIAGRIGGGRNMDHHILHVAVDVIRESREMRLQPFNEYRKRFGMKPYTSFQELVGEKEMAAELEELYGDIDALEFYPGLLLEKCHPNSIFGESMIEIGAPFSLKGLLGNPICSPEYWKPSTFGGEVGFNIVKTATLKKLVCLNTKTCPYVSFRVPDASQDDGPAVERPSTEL", "experiment": "Inhibition of COX1 at 1 uM"}, "[12]": {"biological_target": "Adrenergic receptor alpha-2 (Homo sapiens) (UniProt P08913+P18825+P18089)", "experiment": "Inhibition of adrenergic alpha2 receptor at 1 uM", "type": "protein assay"}, "Homo sapiens [13]": {"species_on_record": "Homo sapiens", "experiment": "Inhibition of elastase at 1 uM"}, "Rattus norvegicus [14]": {"test_system": "Rattus norvegicus", "experiment": "Reversal of amphetamine-induced gating deficit in Sprague-Dawley at 0.3 mg/kg, iv", "type": "functional, organism-based", "design": "dose 0.3 mg/kg", "method_in_brief": "(§1)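 Anesthetised rats; d-amphetamine 1 mg/kg iv given to disrupt auditory gating recorded in the hippocampal CA3 region (conditioning vs test responses, analogous to human P50). Agonist given iv afterwards; read-out is % gating versus amphetamine-alone. The 10 mg/kg dose was run as a separate experiment. Brain drug levels were measured after the iv doses.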"}, "Rattus norvegicus [15]": {"test_system": "Rattus norvegicus", "experiment": "Reversal of amphetamine-induced gating deficit in Sprague-Dawley at 1 mg/kg, iv", "type": "functional, organism-based", "design": "dose 1 mg/kg", "method_in_brief": "as §1"}, "[16]": {"biological_target": "Angiotensin-converting enzyme (Homo sapiens) (UniProt P12821)", "experiment": "Inhibition of ACE at 1 uM"}, "[17]": {"biological_target": "Serotonin 3 (5-HT3) receptor", "experiment": "Binding affinity to 5HT3 receptor", "type": "protein-complex assay, Homo sapiens"}, "Homo sapiens [18]": {"species_on_record": "Homo sapiens", "experiment": "Inhibition of Small conductance calcium-activated potassium channel at 1 uM"}, "[19]": {"biological_target": "Gastrin/cholecystokinin type B receptor (Homo sapiens) (UniProt P32239)", "experiment": "Inhibition of CCK2 receptor at 1 uM"}, "[20]": {"biological_target": "Histamine H1 receptor (Homo sapiens) (UniProt P35367)", "sequence (P35367 whole entry)": "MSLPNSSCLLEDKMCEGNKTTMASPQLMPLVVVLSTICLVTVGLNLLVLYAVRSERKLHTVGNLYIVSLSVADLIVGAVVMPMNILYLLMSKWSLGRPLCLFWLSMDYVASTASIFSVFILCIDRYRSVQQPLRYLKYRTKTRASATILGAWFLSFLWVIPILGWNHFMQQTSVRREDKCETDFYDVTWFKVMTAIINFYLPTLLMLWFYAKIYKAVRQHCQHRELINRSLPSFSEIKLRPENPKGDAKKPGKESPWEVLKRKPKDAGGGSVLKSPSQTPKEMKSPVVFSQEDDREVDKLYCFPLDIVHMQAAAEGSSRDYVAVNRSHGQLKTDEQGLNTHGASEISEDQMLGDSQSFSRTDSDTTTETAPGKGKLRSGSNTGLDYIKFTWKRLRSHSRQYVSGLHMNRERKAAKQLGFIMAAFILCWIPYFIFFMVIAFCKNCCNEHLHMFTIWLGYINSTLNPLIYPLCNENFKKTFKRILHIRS", "experiment": "Inhibition of central histamine H1 receptor at 1 uM"}, "[21]": {"biological_target": "Tyrosine 3-monooxygenase (Homo sapiens) (UniProt P07101)", "experiment": "Inhibition of tyrosine hydroxylase at 1 uM"}, "[22]": {"biological_target": "Phospholipase A2 (Homo sapiens) (UniProt P04054)", "sequence (P04054 23-148 limits assumed)": "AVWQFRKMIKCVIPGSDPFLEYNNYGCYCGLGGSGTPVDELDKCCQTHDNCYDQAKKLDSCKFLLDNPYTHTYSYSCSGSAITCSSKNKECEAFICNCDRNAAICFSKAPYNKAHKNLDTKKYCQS", "experiment": "Inhibition of phospholipase A2 at 1 uM"}, "[23]": {"biological_target": "Cannabinoid receptor 2 (Homo sapiens) (UniProt P34972)", "experiment": "Inhibition of CB2 receptor at 1 uM"}, "[24]": {"biological_target": "cGMP-dependent 3',5'-cyclic phosphodiesterase (Homo sapiens) (UniProt O00408)", "sequence (O00408 whole entry)": "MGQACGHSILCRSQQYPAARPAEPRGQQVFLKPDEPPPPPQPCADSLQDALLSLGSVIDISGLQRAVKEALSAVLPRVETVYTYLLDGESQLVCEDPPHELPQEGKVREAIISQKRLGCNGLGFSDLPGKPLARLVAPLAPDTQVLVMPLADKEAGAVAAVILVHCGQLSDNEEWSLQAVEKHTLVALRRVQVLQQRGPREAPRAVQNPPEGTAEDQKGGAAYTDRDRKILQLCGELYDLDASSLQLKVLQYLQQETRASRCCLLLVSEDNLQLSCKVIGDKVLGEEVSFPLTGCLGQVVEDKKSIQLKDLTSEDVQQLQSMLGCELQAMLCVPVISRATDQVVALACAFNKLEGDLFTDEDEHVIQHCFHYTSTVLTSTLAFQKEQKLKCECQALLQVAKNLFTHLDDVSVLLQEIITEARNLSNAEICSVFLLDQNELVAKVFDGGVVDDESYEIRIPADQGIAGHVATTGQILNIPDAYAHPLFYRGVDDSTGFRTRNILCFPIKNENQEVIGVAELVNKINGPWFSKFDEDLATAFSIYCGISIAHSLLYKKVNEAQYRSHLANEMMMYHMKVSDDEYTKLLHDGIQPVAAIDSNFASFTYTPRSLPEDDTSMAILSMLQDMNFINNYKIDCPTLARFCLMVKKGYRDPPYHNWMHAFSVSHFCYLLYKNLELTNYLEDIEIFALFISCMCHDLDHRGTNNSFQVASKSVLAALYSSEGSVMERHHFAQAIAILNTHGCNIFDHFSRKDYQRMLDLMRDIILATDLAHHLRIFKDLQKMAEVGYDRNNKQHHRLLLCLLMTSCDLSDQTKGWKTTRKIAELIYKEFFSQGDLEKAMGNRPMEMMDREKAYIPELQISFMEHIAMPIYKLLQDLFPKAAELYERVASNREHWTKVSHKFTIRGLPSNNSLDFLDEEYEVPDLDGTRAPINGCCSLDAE", "experiment": "Inhibition of PDE2 at 1 uM"}, "[25]": {"biological_target": "Muscarinic acetylcholine receptor M3 (Homo sapiens) (UniProt P20309)", "sequence (P20309 whole entry, looked up)": "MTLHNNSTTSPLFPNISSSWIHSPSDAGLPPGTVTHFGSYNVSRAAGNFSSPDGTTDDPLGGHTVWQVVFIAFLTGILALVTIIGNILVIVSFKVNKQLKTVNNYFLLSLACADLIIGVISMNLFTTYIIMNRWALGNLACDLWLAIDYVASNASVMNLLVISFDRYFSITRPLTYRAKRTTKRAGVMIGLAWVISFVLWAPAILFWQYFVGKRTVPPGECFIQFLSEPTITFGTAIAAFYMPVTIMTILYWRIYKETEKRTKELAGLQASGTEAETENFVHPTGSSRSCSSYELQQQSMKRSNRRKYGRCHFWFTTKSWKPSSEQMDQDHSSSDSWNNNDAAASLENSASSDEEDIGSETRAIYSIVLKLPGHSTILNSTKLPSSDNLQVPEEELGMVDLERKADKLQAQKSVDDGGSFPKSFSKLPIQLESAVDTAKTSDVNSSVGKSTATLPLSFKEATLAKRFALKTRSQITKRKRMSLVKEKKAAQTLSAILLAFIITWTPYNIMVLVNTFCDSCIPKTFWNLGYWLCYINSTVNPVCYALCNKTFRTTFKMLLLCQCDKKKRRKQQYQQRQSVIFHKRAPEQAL", "experiment": "Inhibition of M3 receptor at 1 uM"}, "[26]": {"biological_target": "5-hydroxytryptamine receptor 7 (Homo sapiens) (UniProt P34969)", "sequence (P34969 whole entry)": "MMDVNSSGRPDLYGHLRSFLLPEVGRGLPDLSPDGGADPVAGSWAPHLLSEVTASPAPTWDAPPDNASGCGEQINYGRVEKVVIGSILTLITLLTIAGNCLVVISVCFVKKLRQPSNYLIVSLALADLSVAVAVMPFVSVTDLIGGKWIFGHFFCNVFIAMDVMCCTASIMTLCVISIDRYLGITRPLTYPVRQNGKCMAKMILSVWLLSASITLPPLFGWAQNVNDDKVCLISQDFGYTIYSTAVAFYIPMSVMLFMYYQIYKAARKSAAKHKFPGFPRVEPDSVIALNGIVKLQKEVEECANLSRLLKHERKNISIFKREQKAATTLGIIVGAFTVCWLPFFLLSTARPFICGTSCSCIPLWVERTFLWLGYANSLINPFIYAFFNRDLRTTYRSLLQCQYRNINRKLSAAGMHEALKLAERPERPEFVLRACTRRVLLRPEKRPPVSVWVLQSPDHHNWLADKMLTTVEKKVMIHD", "experiment": "Inhibition of 5HT7 receptor at 1 uM"}, "[27]": {"biological_target": "Cholecystokinin receptor type A (Homo sapiens) (UniProt P32238)", "experiment": "Inhibition of CCK1 receptor at 1 uM"}, "[28]": {"biological_target": "D(2) dopamine receptor (Homo sapiens) (UniProt P14416)", "sequence (P14416 whole entry)": "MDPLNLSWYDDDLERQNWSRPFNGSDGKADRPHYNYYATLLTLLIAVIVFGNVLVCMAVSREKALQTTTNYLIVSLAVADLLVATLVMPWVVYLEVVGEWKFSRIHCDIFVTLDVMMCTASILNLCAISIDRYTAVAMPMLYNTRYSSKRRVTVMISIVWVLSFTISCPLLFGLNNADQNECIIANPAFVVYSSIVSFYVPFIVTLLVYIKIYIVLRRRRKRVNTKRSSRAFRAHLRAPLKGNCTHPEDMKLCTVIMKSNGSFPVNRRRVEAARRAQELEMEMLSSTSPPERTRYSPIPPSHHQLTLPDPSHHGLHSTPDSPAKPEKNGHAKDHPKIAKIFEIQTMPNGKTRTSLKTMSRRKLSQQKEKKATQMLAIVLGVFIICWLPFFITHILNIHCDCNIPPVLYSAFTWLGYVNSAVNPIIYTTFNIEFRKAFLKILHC", "experiment": "Inhibition of D2 receptor at 1 uM"}, "[29]": {"biological_target": "Neuronal acetylcholine receptor; alpha4/beta2 (Rattus norvegicus) (UniProt P09483+P12390)", "experiment": "Inhibition of [3H]cytisine binding to alpha4beta2 nAChR in rat brain homogenate at 1 uM", "type": "tissue-based", "method_in_brief": "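Radioligand displacement in rat brain homogenate with [³H]cytisine as the α4β2 ligand; test compound at 1 µM; value reported as % block of binding.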"}, "[30]": {"biological_target": "C-X-C chemokine receptor type 2 (Homo sapiens) (UniProt P25025)", "experiment": "Inhibition of CXCR2 at 1 uM"}, "[31]": {"biological_target": "Muscarinic acetylcholine receptor M5 (Homo sapiens) (UniProt P08912)", "experiment": "Inhibition of M5 receptor at 1 uM"}, "Rattus norvegicus [32]": {"test_system": "Rattus norvegicus", "experiment": "Ability to recognize novel object in Sprague-Dawley rat at 1 mg/kg, sc after 24 hrs", "type": "functional, organism-based", "design": "dose 1 mg/kg", "method_in_brief": "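Rats dosed subcutaneously 30 min before each of three experimental sessions. Discrimination between the novel and the familiar object was scored after a 24 h delay.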"}},
  "note": "Calls of active or inactive are those of the source. The calls are words filed in the database; no cut-off is given here.",
  "data": [
    {"smiles": "O=C(N[C@H]1CN2CCC1CC2)c1cc2ccoc2cn1", "note": "[PHA-543613]", "values": [
      {"measurement": "inhibition", "setting": "Homo sapiens [1]", "result": "< 10", "unit": "%"},
      {"measurement": "inhibition", "setting": "[2]", "result": "< 10", "unit": "%"},
      {"measurement": "inhibition", "setting": "[3]", "result": "< 10", "unit": "%"},
      {"measurement": "inhibition", "setting": "[4]", "result": "< 10", "unit": "%"},
      {"measurement": "inhibition", "setting": "[5]", "result": "< 10", "unit": "%"},
      {"measurement": "inhibition", "setting": "[6]", "result": "< 10", "unit": "%"},
      {"measurement": "half-life", "setting": "[7]", "result": 40, "unit": "min"},
      {"measurement": "Ki", "setting": "[8]", "result": 0.0088, "unit": "µM"},
      {"measurement": "Activity", "setting": "[9]", "result": 34, "unit": "%"},
      {"measurement": "inhibition", "setting": "[10]", "result": "< 10", "unit": "%"},
      {"measurement": "inhibition", "setting": "[11]", "result": "< 10", "unit": "%"},
      {"measurement": "inhibition", "setting": "[12]", "result": 14, "unit": "%"},
      {"measurement": "inhibition", "setting": "Homo sapiens [13]", "result": 22, "unit": "%"},
      {"measurement": "Activity", "setting": "Rattus norvegicus [14]", "result": "Active"},
      {"measurement": "Activity", "setting": "Rattus norvegicus [15]", "result": "Active"},
      {"measurement": "inhibition", "setting": "[16]", "result": "< 10", "unit": "%"},
      {"measurement": "Ki", "setting": "[17]", "result": 0.511, "unit": "µM"},
      {"measurement": "inhibition", "setting": "Homo sapiens [18]", "result": "< 10", "unit": "%"},
      {"measurement": "inhibition", "setting": "[19]", "result": "< 10", "unit": "%"},
      {"measurement": "inhibition", "setting": "[20]", "result": "< 10", "unit": "%"},
      {"measurement": "inhibition", "setting": "[21]", "result": "< 10", "unit": "%"},
      {"measurement": "inhibition", "setting": "[22]", "result": 20, "unit": "%"},
      {"measurement": "inhibition", "setting": "[23]", "result": "< 10", "unit": "%"},
      {"measurement": "inhibition", "setting": "[24]", "result": 25, "unit": "%"},
      {"measurement": "inhibition", "setting": "[25]", "result": 33, "unit": "%"},
      {"measurement": "inhibition", "setting": "[26]", "result": "< 10", "unit": "%"},
      {"measurement": "inhibition", "setting": "[27]", "result": "< 10", "unit": "%"},
      {"measurement": "inhibition", "setting": "[28]", "result": "< 10", "unit": "%"},
      {"measurement": "inhibition", "setting": "[29]", "result": 13, "unit": "%"},
      {"measurement": "inhibition", "setting": "[30]", "result": "< 10", "unit": "%"},
      {"measurement": "inhibition", "setting": "[31]", "result": "< 10", "unit": "%"},
      {"measurement": "Activity", "setting": "Rattus norvegicus [32]", "result": "Active"}
    ]}
  ]
}
